Results on six compounds are retold here after PMC2874077 (Journal of medicinal chemistry, 2010).

Experiment [1] addresses T1, human arginase I (Homo sapiens, UniProt P05089).
T1 sequence (P05089 1-322): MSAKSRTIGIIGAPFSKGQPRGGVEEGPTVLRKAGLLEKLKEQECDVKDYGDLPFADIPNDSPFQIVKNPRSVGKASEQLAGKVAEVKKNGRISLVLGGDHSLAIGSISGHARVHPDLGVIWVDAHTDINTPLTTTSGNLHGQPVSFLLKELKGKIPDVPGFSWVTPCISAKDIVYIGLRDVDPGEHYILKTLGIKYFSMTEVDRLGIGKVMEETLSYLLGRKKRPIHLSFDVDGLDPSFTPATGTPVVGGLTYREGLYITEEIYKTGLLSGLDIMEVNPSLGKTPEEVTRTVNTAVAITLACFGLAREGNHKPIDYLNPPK
Nature of the experiment: Fixed-point kinetic assay with [14C-guanidino]-L-arginine. It is filed as biochemical. Particulars: for mode of inhibition: from Lineweaver-Burk plots. An outline of the steps: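 Affinity derived from a replot of v0/vi (velocity without/with inhibitor) against inhibitor concentration. Mode of inhibition (competitive or noncompetitive) assigned from Lineweaver-Burk plots at several inhibitor concentrations.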

In experiment [2] the test system is airways hyperresponsiveness in OVA/OVA Balb/C mice. It is filed as in vivo, mouse. In a few lines: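 Female Balb/C mice (6–8 weeks) were sensitized i.p. with 25 μg OVA plus 1 mg aluminium hydroxide on days 0 and 7, then given nebulized 6% OVA in PBS, or PBS, 25 min/day on days 14–20. On day 21: ketamine/xylazine anaesthesia, intubation, FlexiVent ventilation.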

Experiment [3] shares this test system. Particulars: cited from earlier work.
The mark [4] stands for this setting: OVA/OVA mice, nebulized 80 μg/g.

SMILES strings stand for the structures. Entries after “also recorded” stand apart in the source; their conditions may differ. Where two headings read alike, the source gives them in different places.

As to `Nc1ncc[nH]1` [2-Aminoimidazole, reference compound], the mode of inhibition result in experiment [1] is “noncompetitive”.
Turning to `Nc1ncc(C[C@H](N)C(=O)O)[nH]1` [2AH, L-2-aminohistidine], the mode of inhibition result in experiment [1] is “noncompetitive”.
Consider `Nc1nccn1CCC[C@H](N)C(=O)O` [A1P, 2-(S)-amino-5-(2-aminoimidazol-1-yl)-pentanoic acid], for which, in experiment [1], the mode of inhibition result is “competitive”. Besides, in experiment [2] (setting [4]), the “maximum resistance of the central airways (RN) following methacholine challenge” value is “significantly attenuated; also recorded: notably decreased” and the “total resistance of the respiratory system (R) following methacholine challenge” value is listed as “attenuated significantly”. The airways hyperresponsiveness result in experiment [2] (murine model of allergic airways inflammation) was “significantly attenuates; also recorded: significantly reduces”.
Consider `Nc1ncc(CCCC(N)C(=O)O)[nH]1` (stereo not shown) [A4P, 2-amino-5-(2-aminoimidazol-4-yl)-pentanoic acid], for which, in experiment [1] (enzymological assay), the inhibitory activity entry is “lacks inhibitory activity”.
`Nc1ncc(CC[C@H](N)C(=O)O)[nH]1` [AHH, 2-aminohomohistidine]: in experiment [1], the mode of inhibition result was “competitive”.
As to `N[C@@H](CSCCB(O)O)C(=O)O` [BEC, S-(2-boronoethyl)-L-cysteine], the airways hyperresponsiveness entry in experiment [3] (murine models of allergic airways inflammation ref 8a) is “reduces”. Further, the “maximum central airways responsiveness (RN max) to methacholine” value in experiment [3] (same model, earlier study ref 8a) was “attenuates”.
